Laboratory results reported in ChEMBL document CHEMBL1159061, “Synthesis and biological properties of iron chelators based on a bis-2-(2-hydroxy-phenyl)-thiazole-4-carboxamide or -thiocarboxamide (BHPTC) scaffold” (Bioorg Med Chem, 2010).
pIC50: −log10 of the molar value. The source made the active and inactive calls. The rule behind the calls is not given here.

Key:
[1] = Induction of iron chelating activity by calcein fluorescence assay; format: physicochemical
Outline: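 Cell-free calcein assay in 20 mM HEPES, 150 mM NaCl, pH 7.3, at 20 °C with orbital stirring. Calcein was quenched with iron(III) for 6 h to maximal quenching. Fluorescence recovery (ex 485/em 520 nm) was followed for 1 h at various chelator concentrations, and the initial dequenching rate was derived from the kinetics. Three independent experiments.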

[2] = Antiproliferative activity against human HepaRG cells after 72 hrs by MTT assay; format: functional, cell-based
Outline: (§1)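 Proliferating HepaRG cells at day 4 (seeded at 2.5×10⁴/cm² in William's E, 10% FCS, insulin, glutamine, hydrocortisone) were exposed for 72 h to a concentration series, with or without added iron(III) as each line states. Viability was read by MTT (0.5 mg/L as printed) for 3 h in serum-free medium, DMSO-solubilized formazan at 535 nm, expressed as % of control SDH activity.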

[3] = Antiproliferative activity against human HepaRG cells after 72 hrs by MTT assay in presence of iron(3); format: functional, cell-based; outline: as §1
HepaRG = assay: Cytotoxicity against human HepaRG cells assessed as increase in extracellular LDH release at >100 uM after 72 hrs in presence of iron(3); format: functional, cell-based
KB [4] = assay: Antiproliferative activity against human KB cells at 10 uM after 72 hrs by MTS assay; format: functional
Outline: (§2)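 Cells grown under 5% CO2: KB and HepG2 in DMEM with 10% FCS, penicillin, streptomycin and fungizone; HCT116, HT29, HCT15, MCF7, MCF7R, SK-OV3, PC-3, A549, HL60, K562 and SF268 in RPMI. Cells were plated in 96-well plates and dosed 24 h later from DMSO stocks (controls 1% DMSO final). After 72 h, MTS was added for 3 h at 37 °C and absorbance read at 490 nm. Inhibition = (1 − OD treated/OD control)×100, in triplicate.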

KB [5] = assay: Antiproliferative activity against human KB cells at 1 uM after 72 hrs by MTS assay; format: functional; outline: as §2
HCT-116 [6] = assay: Antiproliferative activity against human HCT116 cells at 10 uM after 72 hrs by MTS assay; format: functional; conditions: HCT-116, 72 h; outline: as §2
HCT-116 [7] = assay: Antiproliferative activity against human HCT116 cells at 1 uM after 72 hrs by MTS assay; format: functional; conditions: HCT-116, 72 h; outline: as §2
HT-29 [8] = assay: Antiproliferative activity against human HT-29 cells at 10 uM after 72 hrs by MTS assay; format: functional; conditions: HT-29, 72 h; outline: as §2
HT-29 [9] = assay: Antiproliferative activity against human HT-29 cells at 1 uM after 72 hrs by MTS assay; format: functional; conditions: HT-29, 72 h; outline: as §2
HCT-15 [10] = assay: Antiproliferative activity against human HCT15 cells at 10 uM after 72 hrs by MTS assay; format: functional; conditions: HCT-15, 72 h; outline: as §2
HCT-15 [11] = assay: Antiproliferative activity against human HCT15 cells at 1 uM after 72 hrs by MTS assay; format: functional; conditions: HCT-15, 72 h; outline: as §2
MCF7 [12] = assay: Antiproliferative activity against human MCF7 cells at 10 uM after 72 hrs by MTS assay; format: functional; conditions: MCF7, 72 h; outline: as §2
MCF7 [13] = assay: Antiproliferative activity against human MCF7 cells at 1 uM after 72 hrs by MTS assay; format: functional; conditions: MCF7, 72 h; outline: as §2
MCF7 [14] = assay: Antiproliferative activity against doxorubicin-resistant human MCF7 cells at 10 uM after 72 hrs by MTS assay; format: functional; conditions: MCF7, 72 h; outline: as §2
MCF7 [15] = assay: Antiproliferative activity against doxorubicin-resistant human MCF7 cells at 1 uM after 72 hrs by MTS assay; format: functional; conditions: MCF7, 72 h; outline: as §2
A549 [16] = assay: Antiproliferative activity against human A549 cells at 10 uM after 72 hrs by MTS assay; format: functional; conditions: A549, 72 h; outline: as §2
A549 [17] = assay: Antiproliferative activity against human A549 cells at 1 uM after 72 hrs by MTS assay; format: functional; conditions: A549, 72 h; outline: as §2
PC-3 [18] = assay: Antiproliferative activity against human PC3 cells at 10 uM after 72 hrs by MTS assay; format: functional; conditions: PC-3, 72 h; outline: as §2
PC-3 [19] = assay: Antiproliferative activity against human PC3 cells at 1 uM after 72 hrs by MTS assay; format: functional; conditions: PC-3, 72 h; outline: as §2
SF-268 [20] = assay: Antiproliferative activity against human SF268 cells at 10 uM after 72 hrs by MTS assay; format: functional; conditions: SF-268, 72 h; outline: as §2
SF-268 [21] = assay: Antiproliferative activity against human SF268 cells at 1 uM after 72 hrs by MTS assay; format: functional; conditions: SF-268, 72 h; outline: as §2
SK-OV-3 [22] = assay: Antiproliferative activity against human SKOV3 cells at 10 uM after 72 hrs by MTS assay; format: functional; conditions: SK-OV-3, 72 h; outline: as §2
SK-OV-3 [23] = assay: Antiproliferative activity against human SKOV3 cells at 1 uM after 72 hrs by MTS assay; format: functional; conditions: SK-OV-3, 72 h; outline: as §2
HL-60 [24] = assay: Antiproliferative activity against human HL60 cells at 10 uM after 72 hrs by MTS assay; format: functional; conditions: HL-60, 72 h; outline: as §2
HL-60 [25] = assay: Antiproliferative activity against human HL60 cells at 1 uM after 72 hrs by MTS assay; format: functional; conditions: HL-60, 72 h; outline: as §2
K562 [26] = assay: Antiproliferative activity against human K562 cells at 10 uM after 72 hrs by MTS assay; format: functional; conditions: K562, 72 h; outline: as §2
K562 [27] = assay: Antiproliferative activity against human K562 cells at 1 uM after 72 hrs by MTS assay; format: functional; conditions: K562, 72 h; outline: as §2
HepG2 [28] = assay: Antiproliferative activity against human HepG2 cells at 10 uM after 72 hrs by MTS assay; format: functional; conditions: HepG2, 72 h; outline: as §2
HepG2 [29] = assay: Antiproliferative activity against human HepG2 cells at 1 uM after 72 hrs by MTS assay; format: functional; conditions: HepG2, 72 h; outline: as §2
Hepatocyte = assay: Cytoprotective activity in human hepatocytes assessed as inhibition of FeNTA-induced increase in extracellular LDH activity relative to control; format: functional; design: scale not given: the % may be the effect or the level left

Row | Compound | pIC50 [2] | inhibition at 10 µM (KB [4]) | inhibition at 1 µM (KB [5]) | inhibition at 10 µM (HCT-116 [6]) | inhibition at 1 µM (HCT-116 [7]) | inhibition at 10 µM (HT-29 [8]) | inhibition at 1 µM (HT-29 [9]) | inhibition at 10 µM (HCT-15 [10]) | inhibition at 1 µM (HCT-15 [11]) | inhibition at 10 µM (MCF7 [12]) | inhibition at 1 µM (MCF7 [13]) | inhibition at 10 µM (MCF7 [14]) | inhibition at 1 µM (MCF7 [15]) | inhibition at 10 µM (A549 [16]) | inhibition at 1 µM (A549 [17]) | inhibition at 10 µM (PC-3 [18]) | inhibition at 1 µM (PC-3 [19]) | inhibition at 10 µM (SF-268 [20]) | inhibition at 1 µM (SF-268 [21]) | inhibition at 10 µM (SK-OV-3 [22]) | further results
1 | COC(=O)c1ccc(O)c(-c2nc(C(=O)NCCOCCOCCNC(=O)c3csc(-c4cc(C(=O)OC)ccc4O)n3)cs2)c1 | 4.19 | 28% | 0% | 13% | 0% | 4% | 0% | 14% | 11% | 4% | 0% | 19% | 0% | 11% | 0% | 37% | 8% | 19% | 0% | 22% | pIC50 [1]: 6.00; pIC50 [3]: 4.11; Activity (HepaRG): Active; inhibition at 1 µM (SK-OV-3 [23]): 10%; inhibition at 10 µM (HL-60 [24]): 0%; inhibition at 1 µM (HL-60 [25]): 0%; inhibition at 10 µM (K562 [26]): 10%; inhibition at 1 µM (K562 [27]): 2%; inhibition at 10 µM (HepG2 [28]): 26%; inhibition at 1 µM (HepG2 [29]): 0%; Activity (Hepatocyte): 148%
2 | CC(=O)N(O)CCCCCNC(=O)CCC(=O)N(O)CCCCCNC(=O)CCC(=O)N(O)CCCCCN [DEFEROXAMINE] | 4.30 | 16% | 0% | 20% | 0% | 42% | 0% | 46% | 0% | 0% | 0% | 9% | 0% | 50% | 2% | 44% | 1% | 33% | 0% | 52% | pIC50 [1]: 5.36; pIC50 [3]: 4.15; inhibition at 1 µM (SK-OV-3 [23]): 5%; inhibition at 10 µM (HL-60 [24]): 0%; inhibition at 1 µM (HL-60 [25]): 0%; inhibition at 10 µM (K562 [26]): 0%; inhibition at 1 µM (K562 [27]): 0%; inhibition at 10 µM (HepG2 [28]): 0%; inhibition at 1 µM (HepG2 [29]): 0%; Activity (Hepatocyte): 162%
3 | O=C(O)c1ccc(O)c(-c2nc(C(=S)NCCOCCOCCNC(=S)c3csc(-c4cc(C(=O)O)ccc4O)n3)cs2)c1 | 3.94 | 0% | 0% | 0% | 0% | 0% | 0% | 8% | 0% | 0% | 0% | 1% | 0% | 7% | 0% | 0% | 0% | 5% | 0% | 2% | pIC50 [1]: 7.15; Activity (HepaRG): Active; inhibition at 1 µM (SK-OV-3 [23]): 3%; inhibition at 10 µM (HL-60 [24]): 0%; inhibition at 1 µM (HL-60 [25]): 0%; inhibition at 10 µM (K562 [26]): 2%; inhibition at 1 µM (K562 [27]): 0%; inhibition at 10 µM (HepG2 [28]): 0%; inhibition at 1 µM (HepG2 [29]): 0%
4 | O=C(O)c1ccc(O)c(-c2nc(C(=O)NCCOCCOCCNC(=O)c3csc(-c4cc(C(=O)O)ccc4O)n3)cs2)c1 | 3.92 | 2% | 0% | 0% | 0% | 1% | 0% | 0% | 0% | 0% | 0% | 2% | 0% | 0% | 1% | 8% | 0% | 0% | 0% | 7% | Activity (HepaRG): Active; inhibition at 1 µM (SK-OV-3 [23]): 4%; inhibition at 10 µM (HL-60 [24]): 0%; inhibition at 1 µM (HL-60 [25]): 0%; inhibition at 10 µM (K562 [26]): 9%; inhibition at 1 µM (K562 [27]): 0%; inhibition at 10 µM (HepG2 [28]): 0%; inhibition at 1 µM (HepG2 [29]): 0%; Activity (Hepatocyte): 179%
5 | COC(=O)c1ccc(O)c(-c2nc(C(=S)NCCOCCOCCNC(=S)c3csc(-c4cc(C(=O)OC)ccc4O)n3)cs2)c1 | 4.38 | 58% | 5% | 69% | 6% | 3% | 0% | 42% | 1% | 10% | 0% | 64% | 0% | 98% | 8% | 54% | 10% | 62% | 0% | 45% | pIC50 [1]: 6.30; pIC50 [3]: 4.30; inhibition at 1 µM (SK-OV-3 [23]): 10%; inhibition at 10 µM (HL-60 [24]): 52%; inhibition at 1 µM (HL-60 [25]): 0%; inhibition at 10 µM (K562 [26]): 53%; inhibition at 1 µM (K562 [27]): 1%; inhibition at 10 µM (HepG2 [28]): 43%; inhibition at 1 µM (HepG2 [29]): 0%
